Measured values collected from several papers.
Each line is one published result; the experiments were not run side by side.
Target: Mitogen-activated protein kinase kinase kinase 10 (MAP3K10, Homo sapiens, UniProt Q02779)

| SMILES | observed | action | method | tested at | measurement | value |
| --- | --- | --- | --- | --- | --- | --- |
| COc1cc(Cl)c(C(=O)N[C@@H](CN[C@H]2CC[C@@H](N)CC2)Cc2ccc(C#N)cc2)cc1-c1ccc(CN[C@H](C)c2ccc(C)cc2)o1 | enzyme activity | inhibitor |  | 1 µM | remaining activity | 97% |
| Cc1cc(NC(=O)c2cccc3cc(-c4cccc5[nH]nc(N)c45)ccc23)ccc1F | enzyme activity | inhibitor |  | 0.1 µM | activity vs control | 98% |
| CCN(CC)CCNC(=O)c1c(C)[nH]c(/C=C2\C(=O)Nc3ccc(F)cc32)c1C | cell-free assay |  |  | 0.5 µM | remaining signal | 104% |
| Cc1sc(C(=O)NC2COC2)cc1-n1cc(NC(=O)Nc2c(F)cccc2Cl)cn1 | enzyme activity | inhibitor |  | 10 µM | remaining activity | 90.8% |
| C[C@H](NC(=O)c1cnc2n1[C@](C)(Cc1ccc(C#N)cc1)C(=O)N2c1cc(Cl)c(F)c(Cl)c1)C(=O)NC1(c2ccccn2)CC1 | cell-free assay |  | competition with immobilised ligand | 1 µM | remaining binding | 100% |
| COc1cccc2c(NCc3ccccc3)nc(-n3c(N)nc4ccccc43)nc12 | target engagement in cells | inhibitor | chemoproteomics | 20 mM | inhibition | 17.4% |
| CNCc1ccccc1-c1csc([C@@H](C)Nc2nc(C)nc3cc(OC)c(OC)cc23)c1 | cell-free assay |  | competition with immobilised ligand | 1 µM | remaining binding | 96% |
| N#CCCc1ccc2c(c1)-c1[nH]c3ccc([N+](=O)[O-])cc3c1CC(=O)N2 | cell-free assay |  |  | 0.5 µM | remaining signal | 30% |
| CCCCNc1ncc2c(-c3ccc(F)cc3)nn(C[C@H]3CC[C@H](N)CC3)c2n1 | target engagement in cells | inhibitor | chemoproteomics | 20 mM | inhibition | 65.4% |
| O=C1NC(c2ccccn2)Sc2ccccc21 (stereo not drawn) | cell-free assay |  | competition with immobilised ligand | 1 µM | remaining binding | 94% |
| CC(C)(O)[C@H]1CC[C@H](Nc2ccc3ncc(-c4cccc(C(F)(F)F)c4)n3n2)CC1 | enzyme activity | inhibitor |  | 1 µM | remaining activity | 85% |
| O=C1NC(=O)c2cc(Nc3ccc(F)cc3)c(Nc3ccc(F)cc3)cc21 | cell-free assay |  |  | 0.5 µM | remaining signal | 90.6% |
| CC(C)(C)c1nc(-c2cccc(NS(=O)(=O)c3c(F)cccc3F)c2F)c(-c2ccnc(N)n2)s1 | enzyme activity | inhibitor | radiometric | 1 µM | remaining activity | 91% |
| COc1cc2c(N3CCN(C(=O)Nc4ccc(OC(C)C)cc4)CC3)ncnc2cc1OCCCN1CCCCC1 | cell-free assay |  |  | 0.5 µM | remaining signal | 101% |
| O=C(N1CCS(=O)(=O)CC1)N1C[C@H](c2ccc(OC(F)(F)F)cc2)C[C@H](c2nc(C3CC3)no2)C1 | cell-free assay |  | competition with immobilised ligand | 1 µM | remaining binding | 99% |
| Clc1ccc(Nc2nnc(Cc3ccncc3)c3ccccc23)cc1 | cell-free assay |  |  | 0.5 µM | remaining signal | 110% |
| CS(=O)(=O)NCC[C@H](NC(=O)c1cncc2c1cnn2-c1ccc(F)cc1)c1ccnc(S(C)(=O)=O)c1 | cell-free assay |  | competition with immobilised ligand | 1 µM | remaining binding | 75% |
| O=C(Nc1cnn(-c2csc(C(=O)NC3COC3)c2)c1)Nc1ccccc1Cl | enzyme activity | inhibitor |  | 5 µM | remaining activity | 98.5% |
